This is a sample that favours compounds with a hit; in the whole collection about 2.8% have one here.
Mdm2 ligase inh: inhibitors of human Mdm2 E3 ubiquitin ligase. cell-based MDM2 ubiquitination luciferase reporter, 2 h; 0 = plate control, 100 = twice control, blank-subtracted. signal enhancement, % at 5 µM. hit rate 0.11% among 210,000;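 active means signal enhancement of 30% or more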;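 further: luminescence tracks abundance of the self-degrading MDM2-luciferase fusion protein; higher signal means inhibition of MDM2 E3 ligase activity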
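Assay system: stable mammalian line carrying autodegrading MDM2–luciferase fusion reporter; amount: 2000 cells seeded into each well; buffer or medium: DMEM; benchmarks: plate control and blank wells; signal: luciferase luminescence; timing: 2 h compound exposure at 37 °C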
NPY Y2 blocker: NPY-Y2 (human) receptor antagonism; NPY-Y2 expressing cells, antagonist mode; AID 793; hit rate 0.99% among 140,000; inhibition, % at 2.7 µM; in the data active means inhibition above about 17%
Measles CPE: protection of cells from measles virus. Measles virus-infected cells, CPE protection, absorbance. hit rate 1.5% among 140,000. protection (pct of control), % at 4 µM; in the data active means protection mostly above about 24%, no sharp cut-off; inactive means mostly below about 26%
NPY-Y2 PAM-ag: human NPY-Y2 potentiation or agonism, primary screen. P49146. hit rate 0.45% among 220,000. activation, % at 3.6 µM. cells expressing NPY-Y2, potentiator/agonist read-out. AID 1359; in the data active means activation above about 27%;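 further: cells stimulated with NPY near EC25 plus isoproterenol at EC100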
NPY Y1 blocker: blocks the human neuropeptide Y Y1 receptor; HEK293-CNG Y1 cells, membrane potential fluorescence; NPY at EC95, then isoproterenol; inhibition, % at 3.6 µM; hit rate 1% among 200,000; P25929;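 active means inhibition above the campaign mean inhibition of all tested compounds plus 3 SD, cut at about 20% in these data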
Target sequence (P25929 whole entry, looked up): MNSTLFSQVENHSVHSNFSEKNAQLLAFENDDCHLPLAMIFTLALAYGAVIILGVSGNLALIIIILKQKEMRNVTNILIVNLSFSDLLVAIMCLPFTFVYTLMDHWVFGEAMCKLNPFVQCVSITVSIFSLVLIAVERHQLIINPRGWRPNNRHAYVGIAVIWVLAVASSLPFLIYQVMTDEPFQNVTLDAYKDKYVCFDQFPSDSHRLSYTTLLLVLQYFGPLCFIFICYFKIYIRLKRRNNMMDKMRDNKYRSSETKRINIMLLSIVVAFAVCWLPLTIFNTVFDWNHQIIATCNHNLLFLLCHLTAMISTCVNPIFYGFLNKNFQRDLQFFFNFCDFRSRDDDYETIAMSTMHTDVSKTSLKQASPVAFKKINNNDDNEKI
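material = HEK293 cells with Y1 receptor plus CNG channel | also added = NPY 25 nM then isoproterenol 1 µM plus Ro 20-1724 25 µM | schedule = dye 3 h, compound 60 min room temperature, stimulation 45 min | measured by = membrane potential fluorescence | benchmarks = high control isoproterenol alone, low control NPY with isoproterenol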
NPY-Y1 PAM-ag: human NPY-Y1 potentiation or agonism, primary screen; NPY-Y1 expressing cells, potentiator/agonist activation; activation, % at 3.6 µM; hit rate 0.37% among 220,000; in the data active means activation above about 33%, passing the limit was not always enough;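 further: cells stimulated with NPY at EC10 then isoproterenol at EC100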
Each line names hits and unclear results; the compound was inactive in the other large screens.

Cc1ccc(CNC(=O)c2cc(C)nn2-c2ccccc2)cc1	none (no result: NPY Y2 blocker, Measles CPE, NPY Y1 blocker)
Cc1cc(S(=O)(=O)NC2CCCCC2)ccc1-n1cnnn1	none (no result: NPY Y2 blocker, Measles CPE)
C=CCc1ccccc1OCC(O)CNC(=O)c1ccccc1C(=O)O (stereo unspecified)	NPY-Y2 PAM-ag 92, NPY-Y1 PAM-ag 87 (no result: NPY Y2 blocker, Measles CPE, NPY Y1 blocker)
COc1cccc(NC(=O)C(c2ccccc2)N2CCCC2)c1 (stereo unspecified)	none (no result: NPY Y2 blocker, Measles CPE)
CCC(C)Cn1c(S(=O)(=O)O)nc2ccccc21 (stereo unspecified)	Measles CPE 50
CCCn1c(=N)c(C(=O)NCc2ccc3c(c2)OCO3)cc2c(=O)n3cccc(C)c3nc21	none
CC(=O)NCCNC(=O)C1CCCCN1S(=O)(=O)c1ccccc1 (stereo unspecified)	none (no result: NPY Y2 blocker, Measles CPE)
CCC(NC(=O)Nc1nnc(C(F)(F)F)s1)(C(F)(F)F)C(F)(F)F	NPY Y2 blocker 25, NPY Y1 blocker 38
Cc1noc(C)c1CSc1nc2ccccc2c(=O)n1-c1ccc(Cl)cc1	NPY Y2 blocker 32, NPY Y1 blocker 28
Cc1ncc(CO)c2cc(C(N)=O)c(=Nc3ccccc3)oc12	Measles CPE 48.1
O=C(Nc1ccc(Oc2ccccc2)cc1)c1cnc2n(c1=O)CCS2	none
COc1ccc(NC(=O)CN2CCN(C3c4ccccc4-c4ccccc43)CC2)cc1	none
O=C(O)CC1S/C(=N\N=C2CCCCCCC2)N(c2ccccc2)C1=O (stereo unspecified)	none (no result: NPY Y2 blocker, Measles CPE)
CCN(CC)CCCNC(=O)C1CCN(C(=O)c2cc3sccc3n2Cc2ccc(F)cc2)CC1	NPY-Y2 PAM-ag 100.2, NPY-Y1 PAM-ag 63.8
O=C(Nc1ccccc1)c1ccccc1NS(=O)(=O)c1ccc(Cl)s1	none
CC12CCC(C(=O)N3CCC(Cc4ccccc4)CC3)(C(=O)C1=O)C2(C)C (stereo unspecified)	none (no result: NPY Y2 blocker, Measles CPE)
CC(=O)c1cnn(-c2cc(Oc3cccc(C)c3)ncn2)c1C	Measles CPE 51
Cc1ccccc1Nc1c(-c2cccnc2)nc2cccc(C)n12	NPY-Y2 PAM-ag 29, NPY-Y1 PAM-ag 39 (no result: NPY Y2 blocker, Measles CPE)
N#Cc1c(N)nc2c(c1-c1cccc(O)c1)CCCCCC2	Mdm2 ligase inh 147
O=C(C1CC12CCCC2)N1CCC(CO)(Cc2ccccc2Cl)CC1 (stereo unspecified)	none (no result: NPY Y2 blocker, Measles CPE)
COc1ccc(C(C)=O)cc1CSCCC#N	none
O=C(Nc1cccc(C(F)(F)F)c1)C(SCCO)c1ccccc1 (stereo unspecified)	none
CN1CCCN(C(=O)Cc2c(Cl)cccc2Cl)c2nc3ccccc3nc21	none
COC(=O)c1sccc1NC(=O)CN(C)NS(=O)(=O)c1ccc(Cl)cc1	Measles CPE 44
Cc1cccc(CSC2=CS(=O)(=O)c3ccccc3N2)c1	Measles CPE 42.4
OCCc1ccc(-c2ccc(Cl)cc2)o1	Measles CPE 37
O=C(NCc1ccc2c(c1)OCO2)c1cccs1	none
CON1C(=O)C(=O)N(OC)C2CCCCCC21 (stereo unspecified)	Measles CPE 45
CCCn1c(=O)c2ccccc2n2c(SCc3cc(=O)oc4ccc5ccccc5c34)nnc12	none
CN(CC(O)COc1ccccc1F)C1CCCCC1 (stereo unspecified)	none (no result: NPY Y2 blocker, Measles CPE)
COC(=O)c1ccc(NS(=O)(=O)c2ccccc2)o1	none (no result: NPY Y2 blocker, Measles CPE)
O=C(CSc1nccc(=O)[nH]1)NN(c1ccccc1)c1ccccc1	none (no result: NPY Y2 blocker, Measles CPE)
O=C(NC1CCCCC1)C(c1ccc(F)cc1)N(Cc1ccco1)C(=O)Cn1nnc2ccccc21 (stereo unspecified)	NPY Y2 blocker 36, NPY Y1 blocker 23
Cc1nc(NC(=O)/C=C/c2ccccc2)n[nH]1	Mdm2 ligase inh 39.2
CSc1nnc2c3ccccc3n(CCc3ccccc3)c2n1	NPY Y2 blocker 28, Measles CPE 55, NPY Y1 blocker 29
CC(=O)Nc1ccc(NC(=O)c2ccc(NS(=O)(=O)c3cc(C(C)(C)C)cc(C)c3C)cc2)cc1	none
COc1ccc(-c2nnc(SCC(=O)c3cccs3)n2-c2ccc(Cl)cc2)cc1	none
CCc1ccc(-c2nc(CN3CCC(C(=O)N4CCN(c5ccccn5)CC4)CC3)c(C)o2)cc1	none
COC(/C=C/Nc1ccc(Cl)cc1)=C(C#N)C#N	none (no result: NPY Y2 blocker, Measles CPE)
O=C(O)CC1SC(=Nc2ccccc2)N(c2ccccc2)C1=O (stereo unspecified)	Measles CPE 51
O=C(/C=C/c1ccc(Cl)c([N+](=O)[O-])c1)Nc1cccnc1	Measles CPE 44.3
CCOc1ccc2nc3c(cc2c1)CN(CCOC)C(=NC)S3	Measles CPE 29
COCCCNC(=S)NNC(=O)Cn1nc(C)c(Br)c1C	none
COc1cc(S(=O)(=O)N(Cc2cccnc2)Cc2cccc(OC)c2OC)ccc1-n1cnnn1	none (no result: NPY Y2 blocker, Measles CPE, NPY Y1 blocker)
CCCCNc1cc(C)nc(NCc2ccccc2)n1	NPY Y2 blocker 29, NPY Y1 blocker 31
CCn1cc(C(=O)NCCCN2CCC(C)CC2)c2cc(OC)c(OC)cc2c1=O	none
CCOC(=O)c1cc(-c2ccc(Cl)cc2)nc2c1c(C)nn2CCC#N	NPY Y2 blocker 33, NPY Y1 blocker 25
CCOc1ccc(-n2c(SCc3ccc([N+](=O)[O-])cc3)nnc2-c2ccccc2)cc1	NPY Y2 blocker 149.0, NPY Y1 blocker 66.2
Cc1ccc(N=C(NO)c2nonc2N)c(C)c1	none
Cc1cc(Oc2ccccc2F)nc(NCc2ccccc2)n1	NPY Y2 blocker 24, NPY Y1 blocker 26
CC(C)(C)C1CCc2c(sc3nc(SCC(=O)O)nc(N)c23)C1 (stereo unspecified)	NPY-Y2 PAM-ag 101, NPY-Y1 PAM-ag 105 (no result: NPY Y2 blocker, Measles CPE, NPY Y1 blocker)
CCOC(=O)c1cc(-c2ccccc2)nc2c1c(C)nn2-c1ccccn1	NPY Y2 blocker 60, NPY Y1 blocker 49
COc1ccc2c(OC)cc(=O)n(C)c2c1	none
Clc1ccc(-n2nnnc2-c2ccccc2)cc1	Measles CPE 51.7
COC(=O)c1c(NC(=O)CN2CCC(C(N)=O)CC2)c2c(C)cccc2n1C	none
O=C1[C@H]2[C@@H](C(=O)N1c1cccc3ccccc13)C1(C(=O)c3ccccc3C1=O)N1CCC[C@@H]21	none
CCc1ccc(OCC(=O)NC(NC(=S)Nc2ccccc2OC)C(Cl)(Cl)Cl)cc1 (stereo unspecified)	Measles CPE 42.9
CCn1nnc2cc(C(=O)O)ccc21	none (no result: NPY Y2 blocker, Measles CPE, NPY Y1 blocker)
CCOC(=O)c1cc2c(=O)n3ccccc3nc2n(CCCOC)c1=NC(=O)c1ccncc1	none (no result: NPY Y2 blocker, Measles CPE)
Cc1ccc(C(=O)CSc2cc(C)nc(SCC(=O)c3ccccc3)n2)cc1	none
COCCNC(=O)CSCc1cc(C)cc(C)c1	none (no result: Mdm2 ligase inh, NPY Y2 blocker, Measles CPE)
CCOc1ccc(C(=S)N2CCCC2)cc1OC	none
CC(=O)SC(C)CC(=O)NCc1ccccc1 (stereo unspecified)	NPY-Y2 PAM-ag 54, NPY-Y1 PAM-ag 119
Cc1cccc(NC(=O)C2CCCN2S(=O)(=O)c2cccc3cccnc23)c1 (stereo unspecified)	none
CCN(CC)c1ccc(/C=N/NC(=O)c2cccc(S(=O)(=O)Nc3ccccc3OC)c2)c(O)c1	NPY-Y2 PAM-ag 34.7, NPY-Y1 PAM-ag 46.5
